Assay results as given in article PMC9870020 (Tissue Barriers, 2022).

Key:
epithelial cell layers = conditions: cited from earlier work
epithelial cells = conditions: cited from earlier work
[1] = test system: nasal epithelial cell layers; conditions: cited from earlier work
[2] = test system: Caco-2 epithelial cell layers; assay: Permeability of fluorescent markers; assay type: cell-based; conditions: Caco-2 layers
Procedure, shortened: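 Caco-2 cells (passage 35–39) were grown 21 days on collagen-coated 0.33 cm2 inserts (0.4 µm pores) and equilibrated 30 min in warm HBSS. Test compound with FD-4 (0.25 mM) or other marker in HBSS was applied apically. Basolateral fluorescence (ex 485/em 520 nm) was read over 180 min against a calibration curve to give Papp. TEER was measured before and after. Triplicates, mean ± S.D.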

[3] = cited from earlier work
[4] = 2 mM; cited from earlier work
[5] = concentration of 625 µM; cited from earlier work

In the case of L-myr-ARRWR [L-R5], the “Passage of the peptide across epithelial cell layers” value (epithelial cell layers) is given as “not to cross epithelial cell layers”, the “Epithelial cytotoxicity in vitro” value (epithelial cells) is given as “lack of epithelial cytotoxicity” and the “Reversibility of TJ modulation by the peptide” value [1] is given as “rapidly reversible”. The “Size of molecules transported paracellularly with L-R5” value ([1]; nasal epithelial cell layers in vitro, previously shown) was “up to 4 kDa”, the “Molecular weight limit of opening of TJs caused by L-R5” value ([2]; L-R5 50 µM, from sodium fluorescein, FD-4 and FD-150 permeability) was 150 kDa and the “Permeability of sodium fluorescein in the presence of L-R5” value ([2]; Figure 5, L-R5 50 µM, 180 min, mean n = 3) was “higher permeability compared to FD-4”.
In the case of `CCCCCCCCCC(=O)[O-].[Na+]` [C10, sodium caprate], the “Toxicity of C10” value [3] is listed as “no toxicity was demonstrated”.
In the case of `CCCCCCCCCCCCOS(=O)(=O)[O-].[Na+]` [SDS, Sodium dodecylsulfate], the “Toxicity of SDS” value [4] is given as “toxic”.
In the case of `CC(C)(C)[C@]1(O)CC2OC(=O)CC23C(=O)OC2OC(=O)[C@H](O)C231` (stereo partly shown) [bilobalide, Bilobalide], the Cytotoxicity of bilobalide [5] is listed as “no cytotoxicity”.
With L-myr-ARRAR [LW-5] the “Permeability of FD-4 (Papp) in the presence of L-R5 analogues” value ([2]; Figure 6A, peptides 50 µM, FD-4 0.25 mM, 180 min, mean n = 3) was “significantly lower than with L-R5”.
